Converted amounts (≈) assume the structure as drawn.
Assays:
[1] = test system: Bacillus subtilis; assay: Antibacterial activity against Bacillus subtilis JH642 expressing trpC2 pheA assessed as reduction in bacterial growth incubated for 18 to 24 hrs by broth dilution method; assay type: functional
[2] = test system: NCI-H460; assay: Anticancer activity against human NCI-H460 cells assessed as reduction in cell viability incubated for 48 hrs by MTT assay; assay type: functional, cell-based; details: NCI-H460, 48 h
[3] = test system: Escherichia coli; assay: Antibacterial activity against Escherichia coli BAS901 expressing delta-imp assessed as reduction in bacterial growth incubated for 18 to 24 hrs by broth dilution method; assay type: functional
In short: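 The imp strain was grown in LB with kanamycin at 50 μg/mL overnight, diluted 10-fold, and shaken at 37 °C for 45 min to 2 h (about 10^8 CFU/mL). Diluted about 1000-fold to 10^5 CFU/mL. Drug stocks were 25 mM in DMSO, made up at 4X, and serially diluted 1:2 over seven concentrations. OD600 was read.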

[4] = test system: Staphylococcus aureus; assay: Antibacterial activity against methicillin-resistant Staphylococcus aureus MW2 assessed as reduction in bacterial growth incubated for 18 to 24 hrs by broth dilution method; assay type: functional
In short: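 Broth […] per NCCLS M7-A6. S. aureus grown overnight in Mueller Hinton Broth, diluted 10-fold, shaken at 37 °C for 45 min–2 h to approx. 10^8 CFU/mL, then diluted ~1000-fold to 10^5 CFU/mL. Compounds from 25 mM DMSO stocks, 1:2 serial dilution over seven concentrations.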

[5] = test system: Enterococcus faecalis; assay: Antibacterial activity against Enterococcus faecalis assessed as reduction in bacterial growth incubated for 18 to 24 hrs by broth dilution method; assay type: functional
In short: (§1)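 Grown in Brain Heart Infusion broth overnight, diluted 10-fold, and shaken at 37 °C for 45 min to 2 h (about 10^8 CFU/mL). Diluted about 1000-fold to 10^5 CFU/mL. Compounds came from 25 mM DMSO stocks, were made up at 4X working strength, and were serially diluted 1:2 over seven concentrations in microtiter wells. OD600 was read.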

[6] = test system: Enterococcus faecium; assay: Antibacterial activity against Enterococcus faecium assessed as reduction in bacterial growth incubated for 18 to 24 hrs by broth dilution method; assay type: functional; in short: as §1
[7] = test system: Staphylococcus aureus; assay: Antibacterial activity against methicillin-sensitive Staphylococcus aureus HG003 assessed as reduction in bacterial growth incubated for 18 to 24 hrs by broth dilution method; assay type: functional
In short: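 Cultured overnight in Mueller Hinton Broth, diluted 10-fold, and shaken at 37 °C for 45 min to 2 h (about 10^8 CFU/mL). Diluted about 1000-fold to 10^5 CFU/mL. Compounds came from 25 mM DMSO stocks, were prepared at 4X, and were serially diluted 1:2 to seven concentrations. OD600 was recorded.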

[8] = test system: Lu1; assay: Anticancer activity against human Lu1 cells assessed as reduction in cell viability incubated for 48 hrs by MTT assay; assay type: functional; details: Lu1, 48 h, read-out: ED50 (the source's name)
[9] = Anticancer activity against human […] cells assessed as reduction in cell viability incubated for 48 hrs by MTT assay; assay type: functional; details: read-out: ED50 (the source's name)
[10] = test system: KB; assay: Anticancer activity against human KB cells assessed as reduction in cell viability incubated for 48 hrs by MTT assay; assay type: functional; details: read-out: ED50 (the source's name)

Compound | MIC [1] [µM] | IC50 [2] [µM] | EC50 [10] [µM] | MIC [3] [µM] | MIC [4] [µM] | MIC [5] [µM] | MIC [6] [µM] | MIC [7] [µM] | EC50 [8] [µM] | EC50 [9] [µM]
CCCCCCCCO[C@@H]1O[C@@H](C)[C@H](OC(=O)CCCCC)[C@@H](O[C@@H]2O[C@@H](C)[C@H](OC(C)=O)[C@@H](O[C@@H]3O[C@@H](C)[C@H](OC(C)=O)[C@@H](O[C@@H]4O[C@@H](C)[C@H](O)[C@@H](O)[C@H]4OC(C)=O)[C@H]3O)[C@H]2OC(C)=O)[C@H]1O | 64 (≈ 62.8 µg/mL) | 259 | – | > 32 | > 32 | 32 (≈ 31.4 µg/mL) | > 32 | > 32 | – | –
CCCCCCCCO[C@@H]1O[C@@H](C)[C@H](OC(=O)CCCCC)[C@@H](O[C@@H]2O[C@@H](C)[C@H](OC(C)=O)[C@@H](O[C@@H]3O[C@@H](C)[C@H](OC(C)=O)[C@@H](O[C@@H]4O[C@@H](C)[C@H](O)[C@@H](O)[C@H]4O)[C@H]3O)[C@H]2OC(C)=O)[C@H]1O | 32 (≈ 30 µg/mL) | 18 | – | > 32 | > 32 | 32 (≈ 30 µg/mL) | > 32 | > 32 | – | –
CCCCCCCCO[C@@H]1O[C@@H](C)[C@H](OC(=O)CCCCC)[C@@H](O[C@@H]2O[C@@H](C)[C@H](OC(C)=O)[C@@H](OC(=O)CCC)[C@H]2OC(C)=O)[C@H]1O | > 128 | 32 | – | – | – | – | – | – | – | –
CCCCCCCCO[C@@H]1O[C@@H](C)[C@H](OC(=O)CCCCC)[C@@H](O[C@@H]2O[C@@H](C)[C@H](OC(C)=O)[C@@H](OC(=O)CC(C)C)[C@H]2OC(C)=O)[C@H]1O | > 128 | 79 | – | – | – | – | – | – | – | –
CCCCCCCCO[C@@H]1O[C@@H](C)[C@H](OC(=O)CCCCC)[C@@H](O[C@@H]2O[C@@H](C)[C@H](OC(C)=O)[C@@H](O[C@@H]3O[C@@H](C)[C@H](OC(C)=O)[C@@H](O)[C@H]3OC(C)=O)[C@H]2OC(C)=O)[C@H]1O [MEZZETTIASIDE 2] | > 128 | 17 | 7 | – | – | – | – | – | 10 | 5
CCCCCCCCO[C@@H]1O[C@@H](C)[C@H](OC(=O)CCCCC)[C@@H](O[C@@H]2O[C@@H](C)[C@H](OC(C)=O)[C@@H](O[C@@H]3O[C@@H](C)[C@H](OC(C)=O)[C@@H](O)[C@H]3O)[C@H]2OC(C)=O)[C@H]1O [MEZZETTIASIDE 4] | 8 (≈ 6.34 µg/mL) | 9 | 19 | > 32 | > 32 | 16 (≈ 12.7 µg/mL) | 16 (≈ 12.7 µg/mL) | 32 (≈ 25.4 µg/mL) | 25 | 8
CCCCCCCCO[C@@H]1O[C@@H](C)[C@H](OC(=O)CCCCC)[C@@H](O[C@@H]2O[C@@H](C)[C@H](OC(C)=O)[C@@H](O[C@@H]3O[C@@H](C)[C@H](O)[C@@H](O)[C@H]3OC(C)=O)[C@H]2OC(C)=O)[C@H]1O [MEZZETTIASIDE 8] | 16 (≈ 12.7 µg/mL) | 24 | > 20 | > 32 | > 32 | > 32 | > 32 | > 32 | 25 | 10
CCCCCCCCO[C@@H]1O[C@@H](C)[C@H](OC(=O)CCCCC)[C@@H](O[C@@H]2O[C@@H](C)[C@H](O)[C@@H](OC(C)=O)[C@H]2OC(C)=O)[C@H]1O [MEZZETTIASIDE 9] | 16 (≈ 9.68 µg/mL) | 151 | 19 | > 32 | > 32 | 32 (≈ 19.4 µg/mL) | > 32 | > 32 | 9 | > 20
CCCCCCCCO[C@@H]1O[C@@H](C)[C@H](OC(=O)CCCCC)[C@@H](O[C@@H]2O[C@@H](C)[C@H](OC(C)=O)[C@@H](O)[C@H]2OC(C)=O)[C@H]1O [MEZZETTIASIDEIDE 10] | > 128 | > 500 | > 20 | – | – | – | – | – | > 20 | > 20

Further lines, with some results ahead:

MIC [1] [µM] | IC50 [2] [µM] | EC50 [10] [µM] | Compound | MIC [3] [µM] | MIC [4] [µM] | MIC [5] [µM] | MIC [6] [µM] | MIC [7] [µM] | EC50 [8] [µM] | EC50 [9] [µM]
8 (≈ 6.01 µg/mL) | – | – | CCCCCCCCCCCCO[C@@H]1O[C@@H](C)[C@H](O[C@@H]2O[C@@H](C)[C@H](OC(C)=O)[C@@H](O[C@@H]3O[C@@H](C)[C@H](O)[C@@H](OC(C)=O)[C@H]3OC(C)=O)[C@H]2O)[C@@H](O)[C@H]1O | – | – | – | – | – | – | –
8 (≈ 7.51 µg/mL) | – | – | CCCCCCCCCCCCO[C@@H]1O[C@@H](C)[C@H](O[C@@H]2O[C@@H](C)[C@H](OC(C)=O)[C@@H](O[C@@H]3O[C@@H](C)[C@H](OC(C)=O)[C@@H](O[C@@H]4O[C@@H](C)[C@H](O)[C@@H](O)[C@H]4OC(C)=O)[C@H]3OC(C)=O)[C@H]2O)[C@@H](O)[C@H]1O | – | – | – | – | – | – | –
4 (≈ 3.92 µg/mL) | 8 | – | CCCCCCCCCCCCO[C@@H]1O[C@@H](C)[C@H](O[C@@H]2O[C@@H](C)[C@H](OC(C)=O)[C@@H](O[C@@H]3O[C@@H](C)[C@H](OC(C)=O)[C@@H](O[C@@H]4O[C@@H](C)[C@H](OC(C)=O)[C@@H](O)[C@H]4OC(C)=O)[C@H]3OC(C)=O)[C@H]2O)[C@@H](O)[C@H]1O | – | – | – | – | – | – | –
8 (≈ 7.18 µg/mL) | – | – | CCCCCCCCCCCCO[C@@H]1O[C@@H](C)[C@H](O[C@@H]2O[C@@H](C)[C@H](OC(C)=O)[C@@H](O[C@@H]3O[C@@H](C)[C@H](O)[C@@H](O[C@@H]4O[C@@H](C)[C@H](OC(C)=O)[C@@H](O)[C@H]4O)[C@H]3OC(C)=O)[C@H]2O)[C@@H](O)[C@H]1O | – | – | – | – | – | – | –
> 128 | 40 | – | CCCCCCCCO[C@@H]1O[C@@H](C)[C@H](OC(=O)CCCCC)[C@@H](O[C@@H]2O[C@@H](C)[C@H](OC(C)=O)[C@@H](O[C@@H]3O[C@@H](C)[C@H](OC(C)=O)[C@@H](O[C@@H]4O[C@@H](C)[C@H](O)[C@@H](OC(C)=O)[C@H]4O)[C@H]3O)[C@H]2OC(C)=O)[C@H]1O | – | – | – | – | – | – | –
> 128 | 141 | – | CCCCCCCCO[C@@H]1O[C@@H](C)[C@H](OC(=O)CCCCC)[C@@H](O[C@@H]2O[C@@H](C)[C@H](OC(C)=O)[C@@H](OC(=O)C(C)(C)C)[C@H]2OC(C)=O)[C@H]1O | – | – | – | – | – | – | –
> 128 | 47 | – | CCCCCCCCO[C@@H]1O[C@@H](C)[C@H](OC(=O)CCCCC)[C@@H](O[C@@H]2O[C@@H](C)[C@H](OC(C)=O)[C@@H](OC(=O)C(C)C)[C@H]2OC(C)=O)[C@H]1O | – | – | – | – | – | – | –
32 (≈ 24 µg/mL) | – | – | CCCCCCCCCCCCO[C@@H]1O[C@@H](C)[C@H](O[C@@H]2O[C@@H](C)[C@H](OC(C)=O)[C@@H](O[C@@H]3O[C@@H](C)[C@H](OC(C)=O)[C@@H](O)[C@H]3OC(C)=O)[C@H]2O)[C@@H](O)[C@H]1O | – | – | – | – | – | – | –
4 (≈ 3.76 µg/mL) | – | – | CCCCCCCCCCCCO[C@@H]1O[C@@H](C)[C@H](O[C@@H]2O[C@@H](C)[C@H](OC(C)=O)[C@@H](O[C@@H]3O[C@@H](C)[C@H](OC(C)=O)[C@@H](O[C@@H]4O[C@@H](C)[C@H](OC(C)=O)[C@@H](O)[C@H]4O)[C@H]3OC(C)=O)[C@H]2O)[C@@H](O)[C@H]1O | – | – | – | – | – | – | –
> 128 | 10 | 17 | CCCCCCCCO[C@@H]1O[C@@H](C)[C@H](OC(=O)CCCCC)[C@@H](O[C@@H]2O[C@@H](C)[C@H](OC(C)=O)[C@@H](O[C@@H]3O[C@@H](C)[C@H](OC(C)=O)[C@@H](OC(C)=O)[C@H]3O)[C@H]2OC(C)=O)[C@H]1O [MEZZETTIASIDE 3] | – | – | – | – | – | 14 | 6
> 128 | 15 | 20 | CCCCCCCCO[C@@H]1O[C@@H](C)[C@H](OC(=O)CCCCC)[C@@H](O[C@@H]2O[C@@H](C)[C@H](OC(C)=O)[C@@H](OC(C)=O)[C@H]2OC(C)=O)[C@H]1O [MEZZETTIASIDE 11] | – | – | – | – | – | 9 | 14

— ChEMBL document CHEMBL3588859, “Structure activity relationship study of Mezzettiasides natural products and their four new disaccharide analogues for anticancer/antibacterial activity” (Medchemcomm, 2014)
